Source: PubChem
Most compounds without a hit are left out; they make up all but 3.5% or so of the library.
RGS4 inh: inhibitors of human RGS4 | 0.45% of 310,000 active | P49798 | HEK293 M3R/RGS4 inducible, Fluo-4 calcium flux; stronger effect = higher value; triggered by carbachol at its EC20 | AID 463165 | B-score at 10 µM;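 active = B-score, a plate-corrected calcium signal, over three deviations above library mean, with baseline fluorescence within five deviations of library mean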;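 also: RGS4 expression induced by doxycycline in cells with stable M3 receptor; B-score is computed from the integrated fluorescence ratio over baseline after carbachol; higher B-score means a larger calcium signal and so more RGS4 inhibition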
Target sequence (P49798 whole entry, looked up): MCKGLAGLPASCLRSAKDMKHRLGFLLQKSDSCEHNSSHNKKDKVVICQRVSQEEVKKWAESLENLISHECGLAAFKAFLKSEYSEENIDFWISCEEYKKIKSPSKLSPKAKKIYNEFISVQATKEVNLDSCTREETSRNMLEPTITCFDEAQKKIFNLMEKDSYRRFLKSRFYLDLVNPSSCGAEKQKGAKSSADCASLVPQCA
MrgX1 agonist: activates human MrgX1 receptor signaling. Q96LB2. MrgX1-HEK293 cells, Fluo-4 calcium fluorescence, agonist mode; stronger effect = higher value. B-score at 10 µM. 0.44% of 310,000 active. AID 588627;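 active = calcium response B-score plate-corrected fluorescence ratio at least 3 library SD, with starting fluorescence B-score inside 5 SD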
Target sequence (Q96LB2 whole entry, looked up): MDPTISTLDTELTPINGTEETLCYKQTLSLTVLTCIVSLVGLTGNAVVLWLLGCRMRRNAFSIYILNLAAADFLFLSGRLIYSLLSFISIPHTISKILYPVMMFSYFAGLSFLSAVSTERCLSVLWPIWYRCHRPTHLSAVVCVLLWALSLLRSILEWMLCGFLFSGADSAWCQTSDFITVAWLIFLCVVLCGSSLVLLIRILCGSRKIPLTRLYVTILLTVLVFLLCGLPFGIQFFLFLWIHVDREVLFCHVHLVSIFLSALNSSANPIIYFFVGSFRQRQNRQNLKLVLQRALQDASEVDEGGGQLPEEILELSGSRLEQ
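Material: MrgX1-expressing HEK293 cells; input: 15,000 cells per well; doses: test compound given as first of three sequential additions; schedule: overnight plating before 1 h dye loading; technique: Fluo-4 NW calcium-flux fluorescence, kinetic read; evaluation: baseline-normalised fluorescence change ratio, B-scored; control set: plate-wise positive and negative controls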
MrgX1 PAM: human MrgX1 positive allosteric modulation, primary screen; Q96LB2; MrgX1-HEK293, Fluo-4 calcium flux, FDSS; stronger effect = higher value; B-score at 10 µM; 0.63% of 310,000 active; AID 588675;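 active = plate-corrected calcium response at least 3 library SD above typical, normal starting fluorescence, not activating the receptor alone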;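 also: compound read alongside a low EC10 to EC30 dose of BAM8-22 agonist; peak minus trough fluorescence over baseline measured at the second addition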
RGS4 pot: RGS4 potentiation or activation | HEK293 M3R/inducible RGS4, carbachol calcium flux Fluo4; stronger effect = lower value | 0.92% of 310,000 active | B-score at 10 µM | AID 463111;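 active = B-score of the integrated calcium signal more than 4 SD below the library mean, with starting fluorescence not abnormally high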;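 also: negative B-score means reduced calcium response which marks RGS4 activation or potentiation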
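test system = M3R-expressing HEK293 line, RGS4 induced by doxycycline | probe or stimulus = carbachol at ECmax as muscarinic agonist stimulus | timing = dye loading 30 min 37 °C, buffer rest 30 min RT | signal = calcium dye Fluo4 fluorescence | evaluation = B score from integrated fluorescence ratio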
MrgX1 antag: antagonists of human MrgX1 receptor | Q96LB2 | MRGX1-HEK293 calcium flux, Fluo-4, BAM8-22 antagonism; stronger effect = lower value | B-score at 10 µM | 1.3% of 310,000 active;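 active = calcium-response B-score plate-corrected more than 3 library SD below zero, starting fluorescence within 5 deviations, no agonist response on first addition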;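 also: peak minus trough fluorescence over baseline after final BAM8-22 challenge near maximal dose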
RGS4 activ val: RGS4 activation, validation assay. shares compounds with RGS4 pot. HEK293 M3R/RGS4 inducible, carbachol calcium flux Fluo4. inhibition, % at 10 µM. 89% of 1,100 active. AID 602282;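 active = inhibition above 3 SD of the buffer control wells, cut at about 41% in these data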;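 also: signal is the integrated peak-minus-minimum Fluo4 fluorescence over baseline ratio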
RGS4 act ctr: activity in cells without induced RGS4 expression. shares compounds with RGS4 pot. 82% of 1,100 active. HEK293 M3R non-induced RGS4, Fluo4 calcium flux; after carbachol challenge at its EC90. inhibition, % at 10 µM;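 active = inhibition exceeding 3 SD of buffer-only control wells, cut at about 26% in these data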;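 also: percent drop in integrated peak-minus-baseline over baseline Fluo4 ratio after carbachol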
MrgX1 allo conf: confirmation of human MrgX1 receptor positive allosteric modulators | activation (ratio percentage), % at 10 µM | MrgX1-HEK293, Fluo-4 calcium fluorescence, FDSS | 13% of 1,200 active | shares compounds with MrgX1 PAM;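 active = ratio at least 3 SD above the weak peptide control, stable starting fluorescence, no direct agonism earlier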;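 also: compound followed by low BAM8-22 agonist challenge near EC20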
HEK293 Ca flux: MrgX1 antagonist counter-screen hit in parental HEK293 cells; shares compounds with MrgX1 antag; Fluo-4 calcium fluorescence, FDSS; fluorescence ratio F(max-min)/F0 at 10 µM; 2% of 4,000 active;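 active = duplicate-averaged calcium fluorescence ratio at least three times the standard deviation of buffer wells, a nonspecific response in parental cells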
HEK293 Ca counter: MrgX1 allosteric activator counter-screen hit in parental HEK293 cells | shares compounds with MrgX1 antag | parental HEK293 calcium flux, Fluo-4 fluorescence ratio; stronger effect = higher value | fluorescence ratio F(max-min)/F0 at 10 µM | 0.4% of 4,000 active | AID 624114;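 active = calcium fluorescence ratio, averaged over duplicates, at least 3 SD of the buffer-well ratio, meaning a nonspecific response in receptor-free cells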;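 also: untransfected parental HEK293 lacking MrgX1 used as counterscreen for MrgX1 allosteric activators; fluorescence change taken during the second addition on a kinetic imager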
HEK293 Ca cntr2: activity in parental HEK293 cells lacking MrgX1 receptor; shares compounds with MrgX1 antag; Fluo-4 calcium fluorescence (FDSS); stronger effect = higher value; fluorescence ratio F(max-min)/F0 at 10 µM; 8.7% of 4,000 active; AID 624115;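 active = calcium fluorescence ratio at least three times the spread of buffer wells, meaning a non-specific response in parental cells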
Numbers stand for hits; n = inactive; x = no result shown.

SMILES	RGS4 inh	MrgX1 agonist	MrgX1 PAM	RGS4 pot	MrgX1 antag	RGS4 activ val	RGS4 act ctr	others
CSc1nc(NCCCO)c2c3c(sc2n1)CN(C)CC3	n	n	n	-7.8	n	n	n
COc1ccc(OC)c2c(=O)cc(C(=O)O)[nH]c12	n	n	n	n	n	x	x
CCCC(=O)NC1=C(C#N)C2(CCCC2)Cc2ccccc21	n	n	n	n	n	x	x
CCOC(=O)c1c(-c2ccc(OC)cc2)oc2cc(Br)c(O)cc12	n	n	n	n	n	x	x
COc1ccc(/C=C(\NC(=O)c2ccc(C)cc2)C(=O)NCCCN2CCOCC2)cc1OC	n	n	n	n	n	x	x
CCCc1cc(N2CCOCC2)n2ncc(-c3ccccc3)c2n1	n	n	n	n	n	x	x
O=C(Nc1ccc(F)cc1F)NC1CCN(Cc2c(F)cccc2Cl)CC1	n	n	n	n	n	x	x
O=C(C[n+]1ccccc1)N1c2ccccc2Sc2ccccc21	n	n	n	-12	n	93	96
COc1ccc(CCCC(=O)NCC(=O)N/N=C/c2cc(Cl)ccc2OC)cc1	n	x	x	n	x	x	x
O=C(c1ccc(O)c(Cl)c1)N1CCN(S(=O)(=O)c2ccccc2)CC1	n	n	n	n	n	x	x
CCCCNc1c2c3c(cccc3n(C)c1=O)C(=O)c1ccccc1-2	n	n	n	-12	n	100	97
Cn1cnnc1Sc1ccc(/C=C/C(=O)c2ccc(O)cc2)cc1[N+](=O)[O-]	n	n	n	n	n	x	x
CCC(=O)Nc1nonc1-c1nc2ccccc2n1N(C(=O)CC)C(=O)CC	n	n	n	-8.59	n	n	n
COc1ccccc1N(C(=O)Cn1nnc(-c2ccc(C)o2)n1)C(C(=O)NC1CCCC1)c1ccncc1 (centres undefined)	n	n	n	n	n	x	x
C=C(C)COc1ccc(-c2[nH]ncc2Oc2ccccc2OCC)c(O)c1	n	n	n	-7.74	n	91.0	91.8
Cc1ccc(NC(=O)C2c3ccccc3Oc3ccccc32)c(C)c1	n	n	n	n	n	x	x
COC(=O)C1=C(N)Oc2cc(C)n(Cc3cccnc3)c(=O)c2C1c1cc(OC)ccc1OC (centres undefined)	n	n	n	n	n	x	x
CCN(CC)CCC#CC1(O)c2ccccc2-c2ccccc21	n	n	n	n	n	x	x
CCOC(=O)c1c(-c2ccc(C)o2)csc1N	n	n	n	n	n	x	x
O=C(COc1ccc(Cl)cc1)NCCCNC(=O)c1ccccn1	n	n	n	n	n	x	x
O=C(N1CCCC1)N1CCN(S(=O)(=O)c2ccccc2)CC1	n	n	n	n	n	x	x
CC12CCC(=O)N1C(C(=O)Nc1nc(-c3ccc(F)c(F)c3)cs1)CS2 (centres undefined)	n	n	n	n	n	x	x
COc1ccccc1C1c2ccc3ccccc3c2Oc2ncn(CCN(C)C)c(=N)c21 (centres undefined)	n	n	n	-8.3	n	86	67
O=C(CCCn1c(=S)[nH]c2cc3c(cc2c1=O)OCO3)NCc1ccccc1Cl	n	n	n	n	n	x	x
COc1ccc(N2CCN(c3ncnc4scc(-c5ccc(C)cc5)c34)CC2)cc1	n	n	n	-7.86	n	n	n
SMILES	RGS4 inh	MrgX1 agonist	MrgX1 PAM	RGS4 pot	MrgX1 antag	RGS4 activ val	RGS4 act ctr	others
CN(C)CCN(C(=O)c1ccc(C(=O)c2ccccc2)cc1)c1nc2cc3c(cc2s1)OCCO3	n	n	n	-9.1	n	90	74
CC12CNCC(C)(CN(C(c3ccccc3)c3ccccc3)C1)C2	n	n	n	-7.7	n	66	27
COc1ccc(NC(=O)CC2C(=O)N(c3ccc(F)cc3)C(=S)N2NC(=O)c2ccc(Cl)cc2)cc1 (centres undefined)	n	n	n	-11	n	n	n
S=c1[nH]nc(-c2ccc(Cl)cc2Cl)n1Cc1ccccc1	n	n	n	-7.8	n	91	58
Cc1ccc(S(=O)(=O)/N=C2/NC(=O)/C(=C\c3ccco3)S2)cc1	x	n	n	x	n	x	x
COc1ccccc1/C=C/CN1CCC(n2nccc2NC(=O)CCc2ccccc2)CC1	n	n	n	-8.2	n	61	84
S=C(NCCSCc1ccc(Cl)c(Cl)c1)Nc1ccccc1	n	n	n	-8.3	n	90	71
CS(=O)(=O)N(CCc1ccccc1)CC(=O)Nc1ccc(OCc2ccccc2)cc1	n	n	n	n	n	x	x
Cc1nn2c(N3CCOCC3)cc(C(C)(C)C)nc2c1-c1ccc(Cl)cc1	n	x	x	n	x	x	x
COc1ccccc1-c1c(C#N)c(N)nc2c1CCc1ccccc1-2	n	n	12	-7.6	n	89	52	MrgX1 allo conf=n;HEK293 Ca flux=n;HEK293 Ca counter=n;HEK293 Ca cntr2=n
Cc1ccc(Cc2c(C)nc3nc(SCC(=O)NCCCN4CCCC4)nn3c2C)cc1	n	n	n	-9.6	n	41	n
CCCCCCCN1N=C(C)C(C(=O)c2ccccc2)C1=O (centres undefined)	n	n	n	n	n	x	x
COc1cc(C(=O)Nc2ccc3c(c2)N(C(=O)CCN(C)C)c2ccccc2CC3)cc(OC)c1OC	n	n	n	-11.7	n	91.5	79.3
Cc1cc(S(=O)(=O)NCCC2=CCCCC2)ccc1Br	n	n	n	-9.6	n	92	83
Cc1ccc(NC(=O)CSc2nc(-c3ccco3)nc3cc(=O)[nH]n23)c(Cl)c1	n	n	n	n	n	x	x
Cc1ccsc1/C=C/c1ccc2ccccc2n1	n	n	n	n	n	x	x
N#C/C(=N\Nc1ccc(S(=O)(=O)N2CCc3ccccc32)cc1)C(N)=S	n	n	n	n	n	x	x
Nc1ccc(-n2cnc3cc([N+](=O)[O-])ccc32)cc1	n	n	n	n	n	x	x
CC(C)c1ccc(OCc2ccc(C(=O)N3CCCC3)o2)cc1	n	n	n	-12	n	83	84
COc1ccc(C2c3ccc4ccccc4c3Oc3ncn(CCCN(C)C)c(=N)c32)cc1 (centres undefined)	n	n	n	-8.6	n	40	84
